ChEMBL document CHEMBL1144894, “Synthesis of 1-boraadamantaneamine derivatives with selective astrocyte vs C6 glioma antiproliferative activity. A novel class of anti-hepatitis C agents with potential to bind CD81” (2003)

Assays:
Rattus norvegicus = species: Rattus norvegicus; assay: Concentration showing a non-astrocyte selective antiproliferative effect was determined; type: functional
Outline: (§1)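 Primary rat pup astrocytes (CD81-enriched, 4-8 days postpartum) and C6 glioma (CD81-deficient) were run in parallel, seeded at 3 × 10³ and 10³ cells/well. Compounds at 0.1-10 µM were given in 2% FCS-BME (0.05% DMSO final) for 4 days at 37 °C, 5% CO₂. Cells were formaldehyde-fixed and cresyl violet-stained (pH 3.7), with A560 read-out. % survival is relative to untreated wells, from 3 experiments × 4 wells.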

[1] = Nonspecific cytotoxicity at the specified concentration; type: functional
[2] = Antiproliferative effect was determined on CD81 enriched cell lines for binding and activation of the CD81 receptor; type: functional, Rattus norvegicus; outline: as §1
[3] = Tested for greatest astrocyte-selective antiproliferative character at concentration of 5 uM; type: functional
Outline: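 Rat pup primary astrocytes (CD81-enriched, 4-8 days postpartum) and C6 glioma cells run in parallel, seeded at 3 × 10³ and 10³ per well. Incubated with compound for 4 days at 37 °C, 5% CO₂, final DMSO 0.05%. Fixed in formaldehyde, stained with cresyl violet, dye eluted in acetic acid, A560 read. % survival = treated/untreated ×100. Three experiments, four wells each.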

| SMILES | Concentration (Rattus norvegicus) [µM] | Cytotoxicity [1] [µM] | Antiproliferative effect [2] [µM] | Cell survival [3] [%] |
| --- | --- | --- | --- | --- |
| COC(=O)[C@H](CC(C)C)NC(=O)C12CC3CC(CC(C3)C1)C2 | 10 |  |  |  |
| C1C2CC3CC1CC(NC14CC5CC(CC(C5)C1)C4)(C2)C3 | 10 |  |  |  |
| COC(=O)[C@H](CC(C)C)[NH2+][B-]12CC3CC(CC(C3)C1)C2 |  | >10 | 10 |  |
| OCC[NH2+][B-]12CC3CC(CC(C3)C1)C2 |  | >10 | 10 |  |
| CC(C)C[C@H](NC(=O)C12CC3CC(CC(C3)C1)C2)C(=O)O |  | >10 | 10 |  |
| C1C2CC3CC1C[B-]([NH2+]C14CC5CC(CC(C5)C1)C4)(C2)C3 | 10 |  |  |  |
| COC(=O)[C@H](Cc1ccccc1)NC(=O)C12CC3CC(CC(C3)C1)C2 |  | >10 | 10 |  |
| O=C(NC12CC3CC(CC(C3)C1)C2)C12CC3CC(CC(C3)C1)C2 | 10 |  |  |  |
| COC(=O)[C@H](Cc1ccccc1)[NH2+][B-]12CC3CC(CC(C3)C1)C2 |  | >10 | 10 |  |
| O=C(O)[C@H](Cc1ccccc1)NC(=O)C12CC3CC(CC(C3)C1)C2 |  | >10 | 10 | 82 |
| COC(=O)[C@H](CS)[NH2+][B-]12CC3CC(CC(C3)C1)C2 | 10 |  |  |  |
